Laboratory results: ChEMBL document CHEMBL1777774, “A novel, broad-spectrum antitumor compound containing the 1-hydroxycyclohexa-2,5-dien-4-one group: the disclosure of a new antitumor pharmacophore in protoapigenone 1” (Bioorg Med Chem Lett, 2011)

Assays:
[1] = test system: H22; experiment: Antitumor activity against mouse H22 tumor-nearing ICR mouse assessed as inhibition of tumor growth at 10 mg/kg, ip for 7 days measured on day 9; format: functional; details: route intraperitoneal
Summary of the method: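 ICR mice given H22 ascites cells from serial passage, 0.2 ml of 1×10^7 cells/ml injected subcutaneously into right flank, 10 mice per group. From day 2, 10 mg/kg/day ip in 10% ethanol (10 ml/kg) for 7 days. Cyclophosphamide 10 mg/kg as reference, vehicle-treated tumor model group. Killed day 9, tumors weighed. Inhibition = (model − treated tumor weight)/model weight × 100%.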

[2] = test system: MCF7; experiment: Antitumor activity against human MCF7 cells assessed as cell proliferation after 24 hrs by MTT assay; format: functional, cell-based; details: MCF7, 24 h
Summary of the method: (§1)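 Cells seeded at 2000 per well in 96-well plates and allowed to adhere. Compounds in DMSO, diluted in culture medium, added at 0.1–100 μM (eight wells per concentration) for 24 h. DMSO vehicle control. MTT 0.5 mg/mL (in PBS) for 4 h, then medium removed and DMSO added, absorbance read at 570 nm. IC50 from concentration vs percent absorbance plot. Mean ± SD, n = 4.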

[3] = test system: Mus musculus; experiment: Toxicity in […] H22 tumor-nearing ICR mouse assessed as thymus index at 10 mg/kg, ip for 7 days measured on day 9 relative to control; format: organism-based; design: dose 10 mg/kg, route intraperitoneal; details: in vivo, 168 h
Summary of the method: (§2)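 H22-bearing ICR mice (10 per group, plus a saline-injected normal group) dosed ip at 10 mg/kg/day in 10% ethanol for 7 days from day 2. Vehicle given to controls. On day 9 blood was taken for WBC count, and body weight, thymus and spleen were weighed. Thymus or spleen index = organ weight (mg)/body weight (g).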

[4] = test system: Mus musculus; experiment: Toxicity in […] H22 tumor-nearing ICR mouse assessed as white blood cell count at 10 mg/kg, ip for 7 days measured on day 9 relative to control; format: organism-based; design: dose 10 mg/kg, route intraperitoneal; details: in vivo, 168 h; summary of the method: as §2
[5] = test system: HEK293; experiment: Cytotoxicity against human HEK293 cells assessed as cell proliferation after 24 hrs by MTT assay; format: cell-based; details: HEK293, 24 h; summary of the method: as §1
[6] = test system: RPMI-8226; experiment: Antitumor activity against human RPMI8226 cells assessed as cell proliferation after 24 hrs by MTT assay; format: functional, cell-based; details: RPMI-8226, 24 h; summary of the method: as §1
[7] = test system: MDA-MB-231; experiment: Antitumor activity against human MDA-MB-231 cells assessed as cell proliferation after 24 hrs by MTT assay; format: functional, cell-based; details: MDA-MB-231, 24 h; summary of the method: as §1
[8] = test system: SK-OV-3; experiment: Antitumor activity against human SKOV3 cells assessed as cell proliferation after 24 hrs by MTT assay; format: functional, cell-based; details: SK-OV-3, 24 h; summary of the method: as §1
[9] = test system: PANC-1; experiment: Antitumor activity against human PANC1 cells assessed as cell proliferation after 24 hrs by MTT assay; format: functional, cell-based; details: PANC-1, 24 h; summary of the method: as §1
[10] = test system: PBMC; experiment: Cytotoxicity against human PBMC assessed as cell proliferation after 24 hrs by MTT assay; format: cell-based; summary of the method: as §1
[11] = test system: Mus musculus; experiment: Toxicity in […] H22 tumor-nearing ICR mouse assessed as spleen index at 10 mg/kg, ip for 7 days measured on day 9 relative to control; format: organism-based; design: dose 10 mg/kg, route intraperitoneal; details: in vivo, 168 h; summary of the method: as §2
[12] = test system: Mus musculus; experiment: Toxicity in […] H22 tumor-nearing ICR mouse assessed as decrease in total nucleated bone marrow cells at 10 mg/kg, ip for 7 days measured on day 9; format: organism-based; design: dose 10 mg/kg, route intraperitoneal; scale not given: the % may be the effect or the level left; details: in vivo, 168 h
Summary of the method: (§3)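 H22-bearing ICR mice dosed ip 10 mg/kg/day in 10% ethanol for 7 days from day 2, with vehicle controls. Killed day 9 and femoral marrow flushed. Nucleated cells counted with a Coulter Counter. Granulocytic and erythroid cells per femur counted on May-Grünwald-Giemsa-stained marrow smears.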

[13] = test system: U-266; experiment: Antitumor activity against human U266 cells assessed as cell proliferation after 24 hrs by MTT assay; format: functional, cell-based; details: U-266, 24 h; summary of the method: as §1
[14] = test system: Mus musculus; experiment: Toxicity in […] H22 tumor-nearing ICR mouse assessed as body weight at 10 mg/kg, ip for 7 days measured on day 9 relative to control; format: organism-based; design: dose 10 mg/kg, route intraperitoneal; details: in vivo, 168 h; summary of the method: as §2
[15] = test system: HepG2; experiment: Antitumor activity against human HepG2 cells assessed as cell proliferation after 24 hrs by MTT assay; format: functional, cell-based; details: HepG2, 24 h; summary of the method: as §1
[16] = test system: PC-3; experiment: Antitumor activity against human PC3 cells assessed as cell proliferation after 24 hrs by MTT assay; format: functional, cell-based; details: PC-3, 24 h; summary of the method: as §1
[17] = test system: Mus musculus; experiment: Toxicity in […] H22 tumor-nearing ICR mouse assessed as decrease in ratio of granulocytic and erythroid cell system at 10 mg/kg, ip for 7 days measured on day 9; format: organism-based, Erythrocyte; design: dose 10 mg/kg, route intraperitoneal; scale not given: the % may be the effect or the level left; details: in vivo, 168 h; summary of the method: as §3

IC50 [2]	IC50 [6]	IC50 [7]	IC50 [8]	IC50 [9]	IC50 [15]	IC50 [16]	SMILES	inhibition in vivo at 10 mg/kg [1]	Activity [3]	Activity [4]	IC50 [5]	IC50 [10]	Activity [11]	Activity [12]	IC50 [13]	Activity [14]	Activity [17]
							O=P1(N(CCCl)CCCl)NCCCO1 (stereo not given) [CYCLOPHOSPHAMIDE ANHYDROUS]	41.7%									
5.5 µM	3.93 µM	1700 nM	710 nM	22.1 µM	7.77 µM	6.13 µM	O=C1C=CC(O)(c2cc(=O)c3c(O)cc(O)cc3o2)C=C1 [PROTOAPIGENONE]	< 5%	Non-toxic	Non-toxic	6.79 µM	8.11 µM	Non-toxic	51.52%	7.66 µM	Non-toxic	36.9%
0.71 µM	13.5 µM	380 nM	640 nM	3.08 µM	1.76 µM	3.43 µM	O=C1C=CC(O)(c2cc(=O)cco2)C=C1	34.1%	Non-toxic	Non-toxic	30 µM	49.3 µM	Non-toxic	Non-toxic	9.44 µM	Non-toxic	Non-toxic
